# Experimental data reported in ChEMBL document CHEMBL1139758, “Second generation of alpha-tocopherol analogs-nitric oxide donors: Synthesis, physicochemical, and biological characterization” (Bioorg Med Chem, 2007).
# Tests used:
# [1] = test system: Aorta; assay: Vasodilation of noradrenaline-induced contraction of Wistar Kyoto rat thoracic aorta at 20 uM; assay type: functional
# Outline: (§1)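 Thoracic aorta rings (4 mm) from heparinized, pentobarbital-anaesthetized (40 mg/kg ip) Wistar Kyoto rats (250–300 g). Compounds added in DMSO to the organ bath once contraction reached a plateau; α-tocopherol, Trolox and vehicle served as controls. Where used, ODQ (1 µM) was added at least 10 min before the compound.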
# [2] = test system: Aorta; assay: Vasodilation of noradrenaline-induced contraction of Wistar Kyoto rat thoracic aorta at 10 uM; assay type: functional; outline: as §1
# [3] = test system: THP-1; assay: Cytotoxicity against human THP1 cells by MTT assay; assay type: functional, cell-based
# Outline: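 Phorbol ester (100 ng/mL)-differentiated THP-1 cells, seeded 1 × 10^5/well in RPMI with fetal serum, attached 48 h at 37 °C in 5% CO2, then exposed 24 h to compounds at 1–500 µM. MTT added to 0.2 mg/mL for 3 h at 37 °C, formazan dissolved in DMSO, A560 read. IC50 is the concentration halving control absorbance; mean of at least three determinations.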
# [4] = test system: J774; assay: Cytotoxicity against mouse J774 cells by MTT assay; assay type: cell-based
# Outline: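 J774.1 macrophages, kept in DMEM with 10% heat-inactivated FCS, seeded 1 × 10^5/well in RPMI with fetal serum and left to attach 48 h (37 °C, 5% CO2). Compounds at 1–500 µM for 24 h. Viability by MTT reduction (0.2 mg/mL, 3 h, 37 °C), formazan in DMSO, A560.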
smiles,measurement,setting,value
CC(=O)Oc1c(C)c(C)c2c(c1C)CCC(C)(C(=O)O)O2 (stereo not given),Activity,[1],0%
Cc1c(C)c2c(c(C)c1OCc1c(S(=O)(=O)c3ccccc3)no[n+]1[O-])CCC(C)(CCCC(C)CCCC(C)CCCC(C)C)O2 (stereo not given),Activity,[2],15%
Cc1c(C)c2c(c(C)c1O)CC[C@@](C)(CCC[C@H](C)CCC[C@H](C)CCCC(C)C)O2 [ALPHA-TOCOPHEROL],IC50,[3],> 500 µM
same,IC50,[4],> 500 µM
CC(=O)Oc1c(C)c(C)c2c(c1C)CCC(C)(CCCC(C)CCCC(C)CCCC(C)C)O2 (stereo not drawn) [alpha-TOCHOPHERYL ACETATE],Activity,[1],0%
